The record followed here is ChEMBL document CHEMBL1240333, “Surveying polypeptide and protein domain conformation and association with FlAsH and ReAsH” (Nat Chem Biol, 2007).

Experiment [1] is described as follows: Binding affinity to avian pancreatic polypeptide F24P mutant. In outline: (§1)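 Fluorescence titration: 25 nM FlAsH or ReAsH titrated with increasing synthetic peptide or protein domain in 100 mM Tris-HCl pH 7.8 with 3.5 mM TCEP, 1 mM EDT, 1 mM EDTA. Emission read at 530 ± 12.5 nm (FlAsH) or 630 ± 17.5 nm (ReAsH) after reaching equilibrium, tracked over time. Apparent Kd taken from intensity versus concentration. Points are means of ≥3 independent titrations ± s.d.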

For experiment [2], the system named is HeLa. Briefly: Binding affinity to eGFP-tagged avian pancreatic polypeptide F24P mutant expressed in human HeLa cells at 500 nM after 10 hrs by FRET assay. It counts as cell-based.
For experiment [3], the system named is HeLa. Briefly: Binding affinity to eGFP-tagged avian pancreatic polypeptide F24P mutant expressed in human HeLa cells at 100 uM after 30 mins by FRET assay. The class given is cell-based.
The test system of experiment [4] is HeLa. Briefly: Binding affinity to eGFP-tagged avian pancreatic polypeptide F24P mutant expressed in human HeLa cells by flow cytometry. It counts as cell-based. In outline: (§2)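 Live HeLa cells transiently expressing eGFP fusions (aPP C-terminal or GCN4 N-terminal to eGFP) or eGFP alone. Stained 30 min with 500 nM ReAsH-EDT2 plus 100 μM EDT in phenol red-free, serum-free DMEM with 2 mM L-glutamine. PBS wash, then 0.75 mM BAL 30 min. Cells trypsinized and run by flow cytometry: eGFP 488 nm laser, 530 ± 15 nm; ReAsH 568 nm laser, 610 ± 10 nm. Mean ReAsH intensity plotted per log unit of eGFP.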
A general note: A flow cytometer gives signals particle by particle.

The nature of experiment [5]: Binding affinity to alpha helix of avian pancreatic polypeptide F24P mutant by circular dichroism spectroscopy. In outline: (§3)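 CD spectra recorded at 25 °C in 10 mM sodium phosphate pH 7.0 with no competing dithiols. Protein at 10 μM (aPP, Zip4) or 20 μM (GCN4, Jun); unmodified peptides and their FlAsH complexes. Three wavelength scans at 50 nm min-1 averaged, buffer-only background subtracted.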
In general terms: CD spectra are sensitive to the conformation of chiral molecules.

The nature of experiment [6]: Binding affinity to beta sheet of tryptophan Zip4 polypeptide W916A mutant by circular dichroism spectroscopy. In outline: as §3
Experiment [7] in a line: Binding affinity to tryptophan Zip4 polypeptide W916A mutant containing bipartite tetracysteine motif. In outline:
as §1

Experiment [8] in a line: Binding affinity to tryptophan Zip4 polypeptide containing bipartite tetracysteine motif at 100 nM.
A short description of experiment [9]: Binding affinity to tryptophan Zip4 polypeptide containing bipartite tetracysteine motif. In outline:
as §1

Experiment [10] can be described thus: Binding affinity to tryptophan Zip4 polypeptide containing bipartite tetracysteine motif at 25 nM. In outline:
as §1

The nature of experiment [11]: Binding affinity to beta sheet structure of tryptophan Zip4 polypeptide by circular dichroism spectroscopy. In outline: as §3
Experiment [12] can be described thus: Binding affinity to avian pancreatic polypeptide F24/Y31P mutant. The method, boiled down:
as §1

Experiment [13] is described as follows: Binding affinity to alpha helix of avian pancreatic polypeptide F24/Y31P mutant by circular dichroism spectroscopy. The method, boiled down:
as §3

Experiment [14] can be described thus: Binding affinity to avian pancreatic polypeptide containing bipartite tetracysteine motif. In outline: as §1
Experiment [15] is described as follows: Binding affinity to avian pancreatic polypeptide containing bipartite tetracysteine motif at 25 nM. The method, boiled down:
as §1

The subject of experiment [16] is HeLa. Briefly: Binding affinity to eGFP-tagged avian pancreatic polypeptide expressed in human HeLa cells at 100 uM after 30 mins by FRET assay. The class given is cell-based.
Experiment [17] is described as follows: Binding affinity to avian pancreatic polypeptide containing bipartite tetracysteine motif at 100 nM. The note with it: filed as agonist.
The nature of experiment [18]: Binding affinity to alpha helix of avian pancreatic polypeptide by circular dichroism spectroscopy. In outline: as §3
Experiment [19] deals with HeLa. Briefly: Binding affinity to eGFP-tagged avian pancreatic polypeptide expressed in human HeLa cells by flow cytometry. The class given is cell-based. In outline:
as §2

Experiment [20] deals with HeLa. Briefly: Binding affinity to eGFP-tagged avian pancreatic polypeptide expressed in human HeLa cells at 500 nM after 10 hrs by FRET assay. It counts as cell-based.
Experiment [21] is described as follows: Binding affinity to c-Jun L20P mutant at 25 degC by circular dichroism spectroscopy.
Experiment [22] in a line: Binding affinity to c-Jun homodimer L20P mutant containing bipartite tetracysteine motif. The method, boiled down:
as §1

Several values for one entry are separate records, joined by “and”; a condition that tells them apart may be missing. Equal entries are not always repeated. Activity calls are given as the source filed them. No cut-off for these calls is given here. Peptide text beside a SMILES is read from it.

As to `CC[C@H](C)[C@H](NC(=O)[C@H](CC(C)C)NC(=O)[C@H](CC(=O)O)NC(=O)[C@H](CCC(=O)O)NC(=O)[C@@H](NC(=O)[C@@H]1CCCN1C(=O)[C@H](C)NC(=O)[C@H](CC(=O)O)NC(=O)[C@H](CC(=O)O)NC(=O)CNC(=O)[C@@H]1CCCN1C(=O)[C@H](Cc1ccc(O)cc1)NC(=O)[C@@H](NC(=O)[C@@H]1CCCN1C(=O)[C@H](CCC(N)=O)NC(=O)[C@H](CO)NC(=O)[C@@H]1CCCN1C(=O)[C@H](CS)NC(=O)[C@H](CS)NC(=O)[C@H](CC(N)=O)NC(=O)[C@H](CC(C)C)NC(=O)[C@H](Cc1ccccc1)NC(C)=O)[C@H](C)O)C(C)C)C(=O)N[C@@H](CCCNC(=N)N)C(=O)N1CCC[C@H]1C(=O)N[C@@H](Cc1ccc(O)cc1)C(=O)N[C@@H](CC(=O)O)C(=O)N[C@@H](CC(N)=O)C(=O)N[C@@H](CC(C)C)C(=O)N[C@@H](CCC(N)=O)C(=O)N[C@@H](CCC(N)=O)C(=O)N[C@@H](Cc1ccc(O)cc1)C(=O)N[C@@H](CC(C)C)C(=O)N[C@@H](CC(N)=O)C(=O)N[C@H](C(=O)N[C@@H](CS)C(=O)N[C@@H](CS)C(=O)N[C@@H](CCSC)C(=O)N[C@@H](CCC(=O)O)C(=O)N1CCC[C@H]1C(N)=O)C(C)C`, the Kapp in [1] is 27 µM and 22 µM. The result (in the experiment on HeLa [2]; in [5]) was inactive. Further, the result in the experiment on HeLa [3] and in the experiment with HeLa [4] was Active.

As for `CSCC[C@H](NC(=O)[C@H](CS)NC(=O)[C@H](CS)NC(=O)[C@@H](NC(=O)[C@H](Cc1c[nH]c2ccccc12)NC(=O)[C@@H](NC(=O)[C@H](C)NC(=O)[C@@H](NC(=O)[C@H](CCCCN)NC(=O)[C@@H](NC(=O)[C@H](C)NC(=O)[C@H](CC(=O)O)NC(=O)[C@H](CC(=O)O)NC(=O)[C@H](C)NC(=O)[C@@H](NC(=O)[C@H](Cc1c[nH]c2ccccc12)NC(=O)[C@H](CCC(=O)O)NC(=O)[C@H](CS)NC(=O)[C@H](CS)NC(=O)[C@H](CC(N)=O)NC(=O)[C@H](CC(C)C)NC(=O)[C@H](Cc1ccccc1)NC(C)=O)[C@@H](C)O)[C@@H](C)O)[C@@H](C)O)[C@@H](C)O)[C@@H](C)O)C(=O)N[C@@H](CCC(=O)O)C(=O)N1CCC[C@H]1C(N)=O` (Ac-FLNCCEWTADDATKTATWTCCMEP-NH2), the result in [6] was inactive. For the same molecule, in experiment [7], the Kapp is 38 µM and 13 µM.

For `CSCC[C@H](NC(=O)[C@H](CS)NC(=O)[C@H](CS)NC(=O)[C@@H](NC(=O)[C@H](Cc1c[nH]c2ccccc12)NC(=O)[C@@H](NC(=O)[C@H](Cc1c[nH]c2ccccc12)NC(=O)[C@@H](NC(=O)[C@H](CCCCN)NC(=O)[C@@H](NC(=O)[C@H](C)NC(=O)[C@H](CC(=O)O)NC(=O)[C@H](CC(=O)O)NC(=O)[C@H](Cc1c[nH]c2ccccc12)NC(=O)[C@@H](NC(=O)[C@H](Cc1c[nH]c2ccccc12)NC(=O)[C@H](CCC(=O)O)NC(=O)[C@H](CS)NC(=O)[C@H](CS)NC(=O)[C@H](CC(N)=O)NC(=O)[C@H](CC(C)C)NC(=O)[C@H](Cc1ccccc1)NC(C)=O)[C@@H](C)O)[C@@H](C)O)[C@@H](C)O)[C@@H](C)O)[C@@H](C)O)C(=O)N[C@@H](CCC(=O)O)C(=O)N1CCC[C@H]1C(N)=O` (Ac-FLNCCEWTWDDATKTWTWTCCMEP-NH2), the result in [8] and in experiment [10] was Active. Besides, the Kapp in experiment [9] was 0.62 µM and 0.38 µM. In addition, the result in experiment [11] was inactive.

Consider `CC[C@H](C)[C@H](NC(=O)[C@H](CC(C)C)NC(=O)[C@H](CC(=O)O)NC(=O)[C@H](CCC(=O)O)NC(=O)[C@@H](NC(=O)[C@@H]1CCCN1C(=O)[C@H](C)NC(=O)[C@H](CC(=O)O)NC(=O)[C@H](CC(=O)O)NC(=O)CNC(=O)[C@@H]1CCCN1C(=O)[C@H](Cc1ccc(O)cc1)NC(=O)[C@@H](NC(=O)[C@@H]1CCCN1C(=O)[C@H](CCC(N)=O)NC(=O)[C@H](CO)NC(=O)[C@@H]1CCCN1C(=O)[C@H](CS)NC(=O)[C@H](CS)NC(=O)[C@H](CC(N)=O)NC(=O)[C@H](CC(C)C)NC(=O)[C@H](Cc1ccccc1)NC(C)=O)[C@H](C)O)C(C)C)C(=O)N[C@@H](CCCNC(=N)N)C(=O)N1CCC[C@H]1C(=O)N[C@@H](Cc1ccc(O)cc1)C(=O)N[C@@H](CC(=O)O)C(=O)N[C@@H](CC(N)=O)C(=O)N[C@@H](CC(C)C)C(=O)N[C@@H](CCC(N)=O)C(=O)N[C@@H](CCC(N)=O)C(=O)N1CCC[C@H]1C(=O)N[C@@H](CC(C)C)C(=O)N[C@@H](CC(N)=O)C(=O)N[C@H](C(=O)N[C@@H](CS)C(=O)N[C@@H](CS)C(=O)N[C@@H](CCSC)C(=O)N[C@@H](CCC(=O)O)C(=O)N1CCC[C@H]1C(N)=O)C(C)C`, for which the Kapp in [12] was 65 µM and 72 µM. For the same molecule, the result in [13] was inactive.

`CC[C@H](C)[C@H](NC(=O)[C@H](CC(C)C)NC(=O)[C@H](CC(=O)O)NC(=O)[C@H](CCC(=O)O)NC(=O)[C@@H](NC(=O)[C@@H]1CCCN1C(=O)[C@H](C)NC(=O)[C@H](CC(=O)O)NC(=O)[C@H](CC(=O)O)NC(=O)CNC(=O)[C@@H]1CCCN1C(=O)[C@H](Cc1ccc(O)cc1)NC(=O)[C@@H](NC(=O)[C@@H]1CCCN1C(=O)[C@H](CCC(N)=O)NC(=O)[C@H](CO)NC(=O)[C@@H]1CCCN1C(=O)[C@H](CS)NC(=O)[C@H](CS)NC(=O)[C@H](CC(N)=O)NC(=O)[C@H](CC(C)C)NC(=O)[C@H](Cc1ccccc1)NC(C)=O)[C@H](C)O)C(C)C)C(=O)N[C@@H](CCCNC(=N)N)C(=O)N[C@@H](Cc1ccccc1)C(=O)N[C@@H](Cc1ccc(O)cc1)C(=O)N[C@@H](CC(=O)O)C(=O)N[C@@H](CC(N)=O)C(=O)N[C@@H](CC(C)C)C(=O)N[C@@H](CCC(N)=O)C(=O)N[C@@H](CCC(N)=O)C(=O)N[C@@H](Cc1ccc(O)cc1)C(=O)N[C@@H](CC(C)C)C(=O)N[C@@H](CC(N)=O)C(=O)N[C@H](C(=O)N[C@@H](CS)C(=O)N[C@@H](CS)C(=O)N[C@@H](CCSC)C(=O)N[C@@H](CCC(=O)O)C(=O)N1CCC[C@H]1C(N)=O)C(C)C`: the Kapp in experiment [14] is 5.8 µM and 3.4 µM. The result (in [15]; with HeLa [16]; in the experiment on HeLa [19]; with HeLa [20]) was Active. Besides, the Activity result in [17] was “Agonist”. For the same molecule, the result in experiment [18] was inactive.

Turning to `CC[C@H](C)[C@H](NC(=O)[C@H](CCCNC(=N)N)NC(=O)[C@H](Cc1c[nH]c2ccccc12)NC(C)=O)C(=O)N[C@@H](C)C(=O)N[C@@H](CCCNC(=N)N)C(=O)N[C@@H](CC(C)C)C(=O)N[C@@H](CCC(=O)O)C(=O)N[C@@H](CCC(=O)O)C(=O)N[C@@H](CCCCN)C(=O)N[C@H](C(=O)N[C@@H](CCCCN)C(=O)N[C@H](C(=O)N[C@@H](CC(C)C)C(=O)N[C@@H](CCCCN)C(=O)N[C@@H](C)C(=O)N[C@@H](CCC(N)=O)C(=O)N[C@@H](CC(N)=O)C(=O)N[C@@H](CO)C(=O)N[C@@H](CCC(=O)O)C(=O)N1CCC[C@H]1C(=O)N[C@@H](C)C(=O)N[C@@H](CO)C(=O)N[C@H](C(=O)N[C@@H](C)C(=O)N[C@@H](CC(N)=O)C(=O)N[C@@H](CCSC)C(=O)N[C@@H](CC(C)C)C(=O)N[C@@H](CCCNC(=N)N)C(=O)N[C@@H](CCC(=O)O)C(=O)N[C@@H](CCC(N)=O)C(=O)N[C@H](C(=O)N[C@@H](C)C(=O)N[C@@H](CCC(N)=O)C(=O)N[C@@H](CC(C)C)C(=O)N[C@@H](CCCCN)C(=O)N[C@@H](CCC(N)=O)C(=O)N[C@@H](CCCCN)C(=O)N[C@H](C(=O)N[C@@H](CS)C(=O)N[C@@H](CS)C(N)=O)C(C)C)C(C)C)[C@@H](C)O)[C@@H](C)O)C(C)C` (Ac-WRIARLEEKVKTLKAQNSEPASTANMLREQVAQLKQKVCC-NH2), the outcome in experiment [21] was inactive. Moreover, in [22], the Kapp was > 111 µM.
